Assay results from different studies.
Matrix: plasma

C[C@]1(O)CCCN(c2nc(Nc3ccc(S(=O)(=O)N[C@H]4CC[C@H](CN5CCN(c6ccc(C7CCC(=O)NC7=O)cc6F)CC5)CC4)cc3F)ncc2C(F)(F)F)C1 (some centres unmarked)
half-life (rat; intravenous, 2 mg/kg): 3.7 h

Cc1cc2c(C(N)=O)cccc2n1-c1nc2c(c(NCc3ccccc3)n1)CCCN2
half-life (male Sprague-Dawley rat; oral, 10 mg/kg, single dose): 1.2 h

COCC(=O)N1CCC[C@H](C(=O)NCc2nc(-c3ccccc3)cs2)C1
half-life (male Sprague-Dawley rat; intravenous, 1 mg/kg): 6 h

Cc1nc(Nc2ncc(C(=O)Nc3c(C)cccc3Cl)s2)cc(N2CC[C@@H](N)C2)n1
half-life (male Sprague-Dawley rat; intravenous, 1 mg/kg): 2.8 h

C1=C/COCc2cc(ccc2OCCN2CCCC2)Nc2nccc(n2)-c2cccc(c2)COC/1
half-life (male Sprague-Dawley rat; oral, 36 mg/kg): 12.1 h

CC[C@H](C)[C@H](NC(=O)[C@@H]1CCCN1C(=O)CNC(=O)[C@H](Cc1ccccc1)NC(=O)[C@H](CC(N)=O)NC(=O)[C@H](CC(N)=O)NC(=O)[C@H](CO)NC(=O)[C@H](CO)NC(=O)[C@H](Cc1c[nH]cn1)NC(=O)[C@H](CCCNC(=N)N)NC(=O)[C@H](CC(C)C)NC(=O)[C@H](Cc1ccccc1)NC(=O)[C@H](CCC(=O)O)NC(=O)[C@H](C)NC(=O)[C@H](CC(C)C)NC(=O)[C@H](CCCNC(=N)N)NC(=O)[C@H](CCC(N)=O)NC(=O)[C@@H](NC(=O)[C@H](C)NC(=O)[C@@H]1CSSC[C@H](NC(=O)[C@H](CCCCN)NC(=O)CC[C@H](NC(=O)CCCCCCCCCCCCCCCCCCC(=O)O)C(=O)O)C(=O)N[C@@H](CC(N)=O)C(=O)N[C@@H]([C@@H](C)O)C(=O)N[C@@H](C)C(=O)N[C@@H]([C@@H](C)O)C(=O)N1)[C@@H](C)O)C(=O)N[C@@H](CC(C)C)C(=O)N1CCC[C@H]1C(=O)N1CCC[C@H]1C(=O)N[C@H](C(=O)N[C@@H](CC(N)=O)C(=O)N[C@H](C(=O)NCC(=O)N[C@@H](CO)C(=O)N[C@@H](CC(N)=O)C(=O)N[C@H](C(=O)N1CCC[C@H]1C(N)=O)[C@@H](C)O)C(C)C)[C@@H](C)O
half-life (male Sprague-Dawley rat; subcutaneous, 30 nmol/kg, single dose): 26.8 h

COc1ccc(N(Cc2csc(-c3ccccc3)n2)C(=O)CCCCCC(=O)NO)cc1
half-life (female Sprague-Dawley rat; intravenous, 5 mg/kg): 0.63 h

Cc1cc(S(=O)(=O)N[C@H]2CC[C@H](CN3CCN(c4ccc(C5CCC(=O)NC5=O)c(Cl)c4)CC3)CC2)ccc1Nc1ncc(C(F)(F)F)c(N2CCC[C@](C)(O)C2)n1 (some centres unmarked)
half-life (rat; intravenous, 2 mg/kg): 2.9 h

CCCCC(=O)Nc1ccc(-c2ccc3ncn(CCC)c(=O)c3c2)cn1
half-life (male rat; intravenous, 2.5 mg/kg): 0.582 h

[2H]c1cc(C)c(NC(=O)c2cnc(Nc3cc(N4CCCCC4)nc(C)n3)s2)c(Cl)c1
half-life (male Sprague-Dawley rat; intravenous, 1 mg/kg): 1.7 h

CCOCC(=O)N1CCC[C@H](C(=O)NCc2nc(-c3ccc(C)nc3)cs2)C1
half-life (male Sprague-Dawley rat; oral, 3 mg/kg): 1.9 h

CNS(=O)(=O)c1ccc(Nc2ncc(C(F)(F)F)c([C@H]3CC[C@@](C)(O)CC3)n2)c(C)c1
half-life (rat; intravenous, 2 mg/kg): 1.3 h

CC(=O)O[C@@H]1CC[C@@]2(C)[C@@H](CC[C@]3(C)[C@@H]2C(=O)C=C2[C@@H]4[C@@H](C)[C@H](C)CC[C@]4(C)CC[C@]23C)[C@@]1(C)C(=O)O
half-life (female Wistar rat; oral, 1 mg/kg, single dose): 9.9 h

COc1cc(-c2cc(C(C)=O)n3ccccc23)c(OC)cc1Cn1ccnc1
half-life (male Sprague-Dawley rat; intravenous, 5 mg/kg): 0.75 h

C=CC(=O)N1CCC([C@@H]2CCNc3c(C(N)=O)c(-c4ccc(Oc5ccccc5)cc4)nn32)CC1
half-life (Sprague-Dawley rat; oral, 16 mg/kg): 2.24 h

Cc1cc(S(=O)(=O)NC2CC(N3CCN(CC4CCN(c5ccc6c(c5F)n(C)c(=O)n6C5CCC(=O)NC5=O)CC4)CC3)C2)ccc1Nc1ncc(C(F)(F)F)c(N2CCCC(C)(O)C2)n1 (centres unmarked)
half-life (rat; intravenous, 2 mg/kg): 7.2 h

CCCCCCCCCC(=O)N[C@@H](Cc1c[nH]c2ccccc12)C(=O)N[C@H](CC(N)=O)C(=O)N[C@@H](CC(=O)O)C(=O)N[C@@H]1C(=O)NCC(=O)N[C@@H](CCCN)C(=O)N[C@@H](CC(=O)O)C(=O)N[C@H](C)C(=O)N[C@@H](CC(=O)O)C(=O)NCC(=O)N[C@H](CO)C(=O)N[C@@H]([C@H](C)CC(=O)O)C(=O)N[C@@H](CC(=O)c2ccccc2N)C(=O)O[C@@H]1C
half-life (male Wistar rat; subcutaneous, 125 mg/kg, single dose): 2.6 h

Cc1cc(S(=O)(=O)NC2CC(N3CC[C@@H](OC4CN(c5cccc6c5n(C)c(=O)n6C5CCC(=O)NC5=O)C4)[C@H](F)C3)C2)ccc1Nc1ncc(C(F)(F)F)c(N2CCC[C@](C)(O)C2)n1 (some centres unmarked)
half-life (rat; intravenous, 2 mg/kg): 2.4 h

O=C1CCC(N2Cc3cc(C4CCN(Cc5ccccc5)CC4)ccc3C2=O)C(=O)N1 (centres unmarked)
half-life (male Sprague-Dawley rat; intravenous, 1 mg/kg): 4.29 h

COc1nc(-c2cccc(-c3ccccc3)c2C)ccc1CNCCNC(=O)CCCCCCCCCCC(=O)N1CCN(CCNC(=O)c2cc3c(=O)n4cccc(C)c4nc3n(CCc3cccs3)c2=N)CC1
half-life (male Sprague-Dawley rat; intravenous, 2 mg/kg): 5.8 h

Cc1cc(S(=O)(=O)NC2CC(N3CCN(CC4CCN(c5cccc6c5n(C)c(=O)n6C5CCC(=O)NC5=O)CC4)C4(CC4)C3)C2)ccc1Nc1ncc(C(F)(F)F)c(N2CCC[C@](C)(O)C2)n1 (some centres unmarked)
half-life (rat; intravenous, 2 mg/kg): 3.5 h

CC(C)(N)COCC(=O)N1CCC[C@H](C(=O)NCc2nc(-c3ccc(C(F)(F)F)cc3)cs2)C1
half-life (male Sprague-Dawley rat; oral, 3 mg/kg): 7.3 h

C[C@H]1CN(CC2CCN(c3ccc(C4CCC(=O)NC4=O)cc3F)CC2)CC[C@H]1NS(=O)(=O)c1ccc(Nc2ncc(C(F)(F)F)c(N3CCC[C@](C)(O)C3)n2)c(F)c1 (some centres unmarked)
half-life (rat; intravenous, 2 mg/kg): 4.6 h

Cn1c(=O)c2[nH]cnc2n(C)c1=O
half-life (male Sprague-Dawley rat; intravenous, 11.25 mg/kg): 4.81 h

CCOCC(=O)N1CCC[C@H](C(=O)NCc2nc(-c3ccc(C#N)nc3)cs2)C1
half-life (male Sprague-Dawley rat; intravenous, 1 mg/kg): 1.8 h

Cc1cc(S(=O)(=O)NC2CC(N3CCN(CC4CCN(c5cccc6c5n(C)c(=O)n6C5CCC(=O)NC5=O)CC4)CC3)C2)ccc1Nc1ncc(C(F)(F)F)c(N2CCC[C@](C)(O)C2)n1 (some centres unmarked)
half-life (rat; intravenous, 2 mg/kg): 5.1 h

C[C@H]1Oc2cc(cnc2N)-c2c(nn(C)c2C#N)CN(C)C(=O)c2ccc(F)cc21
half-life (male Sprague-Dawley rat; oral, 10 mg/kg, single dose): 8.82 h

CCCc1nc2c(C)cc(-c3nc4ccccc4n3C)cc2n1Cc1ccc(-c2ccccc2C(=O)O)cc1
half-life (male Sprague-Dawley rat; oral, 8 mg/kg, single dose): 6.84 h

COCC(=O)N1CCC[C@H](C(=O)NCc2nc(-c3ccc(C#N)cc3)cs2)C1
half-life (male Sprague-Dawley rat; oral, 3 mg/kg): 2.4 h

CONC(=O)c1cccc2c1cc(C)n2-c1nc2c(c(NCc3ccccc3)n1)CCCN2
half-life (male Sprague-Dawley rat; oral, 10 mg/kg, single dose): 1.15 h

CCONC(=O)N1CCC[C@H](C(=O)NCc2nc(-c3ccc(C#N)cc3)cs2)C1
half-life (male Sprague-Dawley rat; intravenous, 1 mg/kg): 2.2 h

CNC(=O)c1cc(Oc2ccc(NC(=O)Nc3ccc(Cl)c(C(F)(F)F)c3)cc2)ccn1
half-life (male Sprague-Dawley rat; oral, 100 mg/kg, single dose): 13.8 h
